# Results from ChEMBL document CHEMBL2331091, “Synthesis and pharmacological evaluation of some novel 2-(5-hydroxy-5-trifluoromethyl-4,5-dihydropyrazol-1-yl)-4-(coumarin-3-yl)thiazoles” (2013).
# Active and inactive are the calls of the source. No cut-off for these calls is given here.
# Assays:
# Format in all cases: functional
# [1] = tested on: Rattus norvegicus; assay: Antiinflammatory activity in Wistar albino rat assessed as inhibition of carrageenan-induced paw edema at 50 mg/kg, po administered 30 mins prior to carrageenan challenge measured after 4 hrs by plethysmometer analysis
# In short: (§1)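 Male Wistar albino rats, 200-250 g, five per group, fasted from 12 h before and during the test. Compounds were given orally at 50 mg/kg 30 min before sub-plantar injection of 0.1 ml 1% carrageenan in 0.9% saline into the left hind paw. Tween 80 vehicle controls. Paw volume was read by plethysmometer up to the tibiotarsal mark at 0-4 h. Results are mean ± SEM and % inhibition, ANOVA and Dunnett's test.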
# [2] = tested on: Rattus norvegicus; assay: Antiinflammatory activity in Wistar albino rat assessed as inhibition of carrageenan-induced paw edema at 50 mg/kg, po administered 30 mins prior to carrageenan challenge measured after 3 hrs by plethysmometer analysis; in short: as §1
# [3] = tested on: Rattus norvegicus; assay: Antiinflammatory activity in Wistar albino rat assessed as inhibition of carrageenan-induced paw edema at 50 mg/kg, po administered 30 mins prior to carrageenan challenge measured after 2 hrs by plethysmometer analysis; in short: as §1
# [4] = tested on: Rattus norvegicus; assay: Antiinflammatory activity in Wistar albino rat assessed as inhibition of carrageenan-induced paw edema at 50 mg/kg, po administered 30 mins prior to carrageenan challenge measured after 1 hr by plethysmometer analysis; in short: as §1
# [5] = tested on: Pseudomonas aeruginosa; assay: Antibacterial activity against Pseudomonas aeruginosa assessed as growth inhibition at 37 degC after overnight incubation by agar well diffusion method
# [6] = tested on: Proteus mirabilis; assay: Antibacterial activity against Proteus mirabilis assessed as growth inhibition at 37 degC after overnight incubation by agar well diffusion method
# [7] = tested on: Escherichia coli; assay: Antibacterial activity against Escherichia coli assessed as growth inhibition at 37 degC after overnight incubation by agar well diffusion method
# [8] = tested on: Klebsiella aerogenes; assay: Antibacterial activity against Klebsiella aerogenes assessed as growth inhibition at 37 degC after overnight incubation by agar well diffusion method
# [9] = tested on: Staphylococcus epidermidis; assay: Antibacterial activity against Staphylococcus epidermidis assessed as growth inhibition at 37 degC after overnight incubation by agar well diffusion method
# [10] = tested on: Bacillus subtilis; assay: Antibacterial activity against Bacillus subtilis assessed as growth inhibition at 37 degC after overnight incubation by agar well diffusion method
# [11] = tested on: Staphylococcus aureus; assay: Antibacterial activity against Staphylococcus aureus assessed as growth inhibition at 37 degC after overnight incubation by agar well diffusion method
# [12] = tested on: Pseudomonas aeruginosa; assay: Antibacterial activity against Pseudomonas aeruginosa assessed as diameter of growth inhibition zone at 2 mg/ml at 37 degC after 24 hrs by agar well diffusion method; conditions: for zone of inhibition at 2000 µg/mL: read-out: DIZ
# [13] = tested on: Proteus mirabilis; assay: Antibacterial activity against Proteus mirabilis assessed as diameter of growth inhibition zone at 2 mg/ml at 37 degC after 24 hrs by agar well diffusion method; conditions: for zone of inhibition at 2000 µg/mL: read-out: DIZ
# [14] = tested on: Escherichia coli; assay: Antibacterial activity against Escherichia coli assessed as diameter of growth inhibition zone at 2 mg/ml at 37 degC after 24 hrs by agar well diffusion method; conditions: for zone of inhibition at 2000 µg/mL: read-out: DIZ
# [15] = tested on: Klebsiella aerogenes; assay: Antibacterial activity against Klebsiella aerogenes assessed as diameter of growth inhibition zone at 2 mg/ml at 37 degC after 24 hrs by agar well diffusion method; conditions: for zone of inhibition at 2000 µg/mL: read-out: DIZ
# [16] = tested on: Staphylococcus epidermidis; assay: Antibacterial activity against Staphylococcus epidermidis assessed as diameter of growth inhibition zone at 2 mg/ml at 37 degC after 24 hrs by agar well diffusion method; conditions: read-out: DIZ
# [17] = tested on: Bacillus subtilis; assay: Antibacterial activity against Bacillus subtilis assessed as diameter of growth inhibition zone at 2 mg/ml at 37 degC after 24 hrs by agar well diffusion method; conditions: for zone of inhibition at 2000 µg/mL: read-out: DIZ
# [18] = tested on: Staphylococcus aureus; assay: Antibacterial activity against Staphylococcus aureus assessed as diameter of growth inhibition zone at 2 mg/ml at 37 degC after 24 hrs by agar well diffusion method; conditions: read-out: DIZ
SMILES,inhibition in vivo at 50 mg/kg [1] [%],inhibition in vivo at 50 mg/kg [2] [%],inhibition in vivo at 50 mg/kg [3] [%],inhibition in vivo at 50 mg/kg [4] [%],MIC [7] [µg/mL],MIC [8] [µg/mL],MIC [9] [µg/mL],MIC [11] [µg/mL],zone of inhibition at 2000 µg/mL [14] [mm],zone of inhibition at 2000 µg/mL [15] [mm],zone of inhibition at 2000 µg/mL [16] [mm],zone of inhibition at 2000 µg/mL [18] [mm],other results
O=c1oc2ccc(Cl)cc2cc1-c1csc(N2N=C(C(F)(F)F)C[C@@]2(O)C(F)(F)F)n1,41.1,54.5,63.3,85.9,,,,,,,,,
O=c1oc2ccccc2cc1-c1csc(N2N=C(c3ccc(Cl)cc3)C[C@@]2(O)C(F)(F)F)n1,55.4,48,82.5,77.5,2,8,64,16,13.1,10.1,15.1,4.5,MIC [5]: 32 µg/mL; MIC [6]: 4 µg/mL; MIC [10]: 512 µg/mL; zone of inhibition at 2000 µg/mL [12]: 8.1 mm; zone of inhibition at 2000 µg/mL [13]: 15.2 mm; zone of inhibition at 2000 µg/mL [17]: 15.7 mm
O=c1oc2ccccc2cc1-c1csc(N2N=C(C(F)(F)F)C[C@@]2(O)C(F)(F)F)n1,37.9,64.8,79.2,83.1,,,,,,,,,
O=c1oc2ccc(Br)cc2cc1-c1csc(N2N=C(C(F)(F)F)C[C@@]2(O)C(F)(F)F)n1,,,,,128,512,16,64,11.9,11,20.1,3.13,MIC [5]: 128 µg/mL; MIC [6]: 16 µg/mL; MIC [10]: 8 µg/mL; zone of inhibition at 2000 µg/mL [12]: 9.13 mm; zone of inhibition at 2000 µg/mL [13]: 17.2 mm; zone of inhibition at 2000 µg/mL [17]: 25 mm
O=c1oc2ccc(Br)cc2cc1-c1csc(N2N=C(c3ccc(Br)cc3)C[C@@]2(O)C(F)(F)F)n1,,,,,256,512,512,128,10,10.5,13.1,2.03,diameter of the inhibition zone (DIZ) [12]: inactive; diameter of the inhibition zone (DIZ) [13]: inactive; diameter of the inhibition zone (DIZ) [17]: inactive
O=c1oc2ccc(Cl)cc2cc1-c1csc(N2N=C(c3ccc(Br)cc3)C[C@@]2(O)C(F)(F)F)n1,,,,,,,512,64,,,11.2,2.07,diameter of the inhibition zone (DIZ) [12]: inactive; diameter of the inhibition zone (DIZ) [13]: inactive; diameter of the inhibition zone (DIZ) [14]: inactive; diameter of the inhibition zone (DIZ) [15]: inactive; diameter of the inhibition zone (DIZ) [17]: inactive
O=c1oc2ccccc2cc1-c1csc(N2N=C(c3ccc(Br)cc3)C[C@@]2(O)C(F)(F)F)n1,25.2,35.5,70.8,76.1,,,,,,,,,
